Tests used:
Mus musculus [1] = assay: Ability of 50 mg/kg of compound to kill L1210 tumor cells in mice is expressed as the log of the tumor cell population at the onset of treatment minus the log of the tumor cell population at the end of treatment; assay type: functional
How it was run: (§1)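 L1210 leukemia, 10^5 cells implanted ip on day 0. Drug given ip daily on days 1-5 as a saline suspension freshly prepared before each injection. Read-out is median survival of treated versus control mice (% T/C), and log cell kill is derived from it.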

Mus musculus [2] = assay: Toxicity day evaluation was carried out on day 5 for animal dosed with 6.25 mg/kg compound; 5/6; assay type: organism-based; design: dose 6.25 mg/kg; settings: in vivo
Mus musculus [3] = assay: The percent of the median survival time of test mice compared to control mice is % T/C which refers to tumor size in this case. It is determined for mice administered with 100 mg/kg compound on day 11 for MX-1 tumor cells; assay type: functional; settings: route intraperitoneal
How it was run: (§2)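 Human MX-1 mammary xenograft, a 1 mm3 (0.5 mg) tumor fragment implanted under the renal capsule of NCR-nu mice on day 0. Drug given ip as a fresh saline suspension on days 1, 5 and 9. Tumor size is assessed on day 11. A negative % T/C is percent shrinkage relative to the initial implant. Survivors in the toxicity group are […].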

Mus musculus [4] = assay: The […] for M5076 minus 1 tumor cells of test animals dosed with 50 mg/kg of compound; 10/10; assay type: functional
How it was run: (§3)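 M5076 sarcoma, 10^6 cells, inoculated ip into B6C3F1 mice on day 0. Fresh saline suspension given ip every fourth day (days 1, 5, 9, 13). Toxicity survivors were scored on day 5 as survivors over initial group. Body-weight difference was day 14 minus day 1.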

Mus musculus [5] = assay: Ability of 25 mg/kg of compound to kill L1210 tumor cells in mice is expressed as the log of the tumor cell population at the onset of treatment minus the log of the tumor cell population at the end of treatment; assay type: functional; how it was run: as §1
Mus musculus [6] = assay: Body weight difference (BWD) of test animals administered with 100 mg/kg compound is determined on day 5 for L1210 tumor cells; assay type: functional
How it was run: (§4)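 L1210 leukaemia: 10^5 cells implanted ip on day 0 in mice. Freshly prepared saline suspension given ip once daily on days 1–5. Body weight difference in g (treated minus control) taken as day 5 minus day 1. Six animals per dose.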

Mus musculus [7] = assay: The toxicity day was […] tumor cells of test animals dosed with 400 mg/kg of compound; 1/10; assay type: functional, M5076; how it was run: as §3
Mus musculus [8] = assay: The toxicity day was evaluated on day 0 for LOX tumor cells of test animals dosed with 25 mg/kg of compound; 6/6; assay type: functional
Mus musculus [9] = assay: Toxicity day evaluation was carried out on day 5 for animal dosed with 25 mg/kg compound; 6/6; assay type: organism-based; design: dose 25 mg/kg; settings: in vivo
Mus musculus [10] = assay: The percent of the median survival time of test mice compared to control mice, administered with 200 mg/kg compound on day 14 for M5076 minus 1 tumor cells; assay type: functional
How it was run: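 M5076 sarcoma, 10^6 cells ip on day 0 in B6C3F1 mice. Drug given ip as a fresh saline suspension every fourth day (days 1, 5, 9, 13). % T/C is median survival of treated versus control mice, counting long-term survivors. Cures are 60-day survivors. Log cell kill is derived from this.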

Mus musculus [11] = assay: Body weight difference (BWD) of test animals administered with 50 mg/kg compound is determined on day 10 for LOX tumor cells.
Mus musculus [12] = assay: The toxicity day was evaluated […] for M5076 minus 1 tumor cells of test animals dosed with 25 mg/kg of compound; 10/10; assay type: functional; how it was run: as §3
Mus musculus [13] = assay: Toxicity day evaluation was carried out on day 5 for animal dosed with 50 mg/kg compound; 6/6; assay type: organism-based; design: dose 50 mg/kg; settings: in vivo
Mus musculus [14] = assay: Body weight difference (BWD) of test animals administered with 50 mg/kg compound is determined on day 5 for P388 tumor cells; assay type: functional
How it was run: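 P388 leukaemia: about 10^6 cells in ascitic fluid inoculated ip on day 0 (CD2F1 mice). Compound given ip in normal saline as a freshly prepared solution or suspension, once daily on days 1–5. Treated-minus-control body weight difference in g, taken as day 5 minus day 1 weight. Groups of six.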

Mus musculus [15] = assay: Toxicity day evaluation was carried out on day 5 for animal dosed with 12.5 mg/kg compound; 6/6; assay type: organism-based; design: dose 12.5 mg/kg; settings: in vivo
Mus musculus [16] = assay: Body weight difference (BWD) of test animals administered with 25 mg/kg compound is determined on day 14 for M5076 minus 1 tumor cells; assay type: functional
How it was run: (§5)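 M5076 sarcoma: 10^6 cells inoculated ip on day 0 in B6C3F1 mice. Fresh saline suspension dosed ip every fourth day, on days 1, 5, 9 and 13. Body weight difference in g (treated minus control) taken as day 14 minus day 1. Ten mice per group.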

Mus musculus [17] = assay: The toxicity day was evaluated on day 5 for L1210 tumor cells of test animals dosed with 12.5 mg/kg of compound; 6/6; assay type: functional
How it was run: (§6)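 L1210 leukaemia, 10^5 cells, implanted ip on day 0. Freshly prepared saline suspension dosed ip daily on days 1-5. Toxicity evaluated on day 5 as survivors over animals in the initial test group.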

Mus musculus [18] = assay: Toxicity day evaluation was carried out on day 5 for animal dosed with 100 mg/kg compound; 6/6; assay type: organism-based; design: dose 100 mg/kg; settings: in vivo
Mus musculus [19] = assay: Body weight difference (BWD) of test animals administered with 100 mg/kg compound is determined on day 14 for M5076 minus 1 tumor cells; assay type: functional; how it was run: as §5
Mus musculus [20] = assay: The percent of the median survival time of test mice compared to control mice, administered with 50 mg/kg compound on day 5 for L1210 tumor cells; assay type: functional; how it was run: as §1
Mus musculus [21] = assay: The toxicity day was evaluated on day 5 for L1210 tumor cells of test animals dosed with 100 mg/kg of compound; 6/6; assay type: functional; how it was run: as §6
Mus musculus [22] = assay: The toxicity day was evaluated on […] for MX-1 tumor cells of test animals dosed with 200 mg/kg of compound; 1/6; assay type: functional; how it was run: as §2
Mus musculus [23] = assay: The toxicity day was evaluated on day 5 for L1210 tumor cells of test animals dosed with 200 mg/kg of compound; 0/6; assay type: functional; how it was run: as §6
Mus musculus [24] = assay: Body weight difference (BWD) of test animals administered with 100 mg/kg compound is determined on day 10 for LOX tumor cells.
Mus musculus [25] = assay: The toxicity day was […] for M5076 minus 1 tumor cells of test animals dosed with 100 mg/kg of compound; 10/10; assay type: functional; how it was run: as §3
Mus musculus [26] = assay: The toxicity day was evaluated on day 5 for L1210 tumor cells of test animals dosed with 25 mg/kg of compound; 6/6; assay type: functional; how it was run: as §6
[27] = Retention time was determined; assay type: ADME
Mus musculus [28] = assay: The toxicity day was evaluated […] for M5076 minus 1 tumor cells of test animals dosed with 200 mg/kg of compound; 10/10; assay type: functional; how it was run: as §3
Mus musculus [29] = assay: The percent of the median survival time of test mice compared to control mice is % T/C. It is determined for mice administered with 100 mg/kg compound on day 0 for LOX 1 tumor cells.; assay type: functional; settings: route intraperitoneal
Mus musculus [30] = assay: Body weight difference (BWD) of test animals administered with 12.5 mg/kg compound is determined on day 5 for L1210 tumor cells; assay type: functional; how it was run: as §4
Mus musculus [31] = assay: Body weight difference (BWD) of test animals administered with 25 mg/kg compound is determined on day 5 for L1210 tumor cells; assay type: functional; how it was run: as §4

CNC(=O)OCc1nc(SC)n(C)c1COC(=O)NC
KE (Mus musculus [1]): -1.94
Survivors / animals tested (Mus musculus [2]): 5
T/C (Mus musculus [3]): -73%
Survivors / animals tested (Mus musculus [4]): 10
KE (Mus musculus [5]): -2.23
BWD (Mus musculus [6]): -1.9 g
Survivors / animals tested (Mus musculus [7]): 1
Survivors / animals tested (Mus musculus [8]): 6
Survivors / animals tested (Mus musculus [9]): 6
T/C (Mus musculus [10]): 184%
BWD (Mus musculus [11]): -3.3 g
Survivors / animals tested (Mus musculus [12]): 10
Survivors / animals tested (Mus musculus [13]): 6
BWD (Mus musculus [14]): -2.6 g
Survivors / animals tested (Mus musculus [15]): 6
BWD (Mus musculus [16]): -2 g
Survivors / animals tested (Mus musculus [17]): 6
Survivors / animals tested (Mus musculus [18]): 6
BWD (Mus musculus [19]): -1.2 g
T/C (Mus musculus [20]): 124%
Survivors / animals tested (Mus musculus [21]): 6
Survivors / animals tested (Mus musculus [22]): 1
Survivors / animals tested (Mus musculus [23]): 0
BWD (Mus musculus [24]): -5.1 g
Survivors / animals tested (Mus musculus [25]): 10
Survivors / animals tested (Mus musculus [26]): 6
TR [27]: 39 min
Survivors / animals tested (Mus musculus [28]): 10
T/C (Mus musculus [29]): 365%
BWD (Mus musculus [30]): -0.2 g
BWD (Mus musculus [31]): 0 g

— ChEMBL document CHEMBL1124663, “Design, synthesis, antineoplastic activity, and chemical properties of bis(carbamate) derivatives of 4,5-bis(hydroxymethyl)imidazole” (J Med Chem, 1989)
